Source: ChEMBL document CHEMBL4229333, “Effects of rigidity on the selectivity of protein kinase inhibitors” (Eur J Med Chem, 2018)

How the values were obtained:
[1] = biological target: Serine/threonine-protein kinase B-raf (Homo sapiens, UniProt P15056, V600E); assay: Inhibition of full length FLAG-tagged BRAF V600E mutant (unknown origin) expressed in HEK293 cells assessed as decrease in MEK phosphorylation by immunoblotting assay; format: cell-based
[2] = Apparent permeability from apical to basolateral side in human Caco2 cells in absence of P-gp inhibitor by LC-MS/MS analysis; format: ADME, cell-based; conditions: Caco-2
In short: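 Caco-2 monolayer permeability, measured apical-to-basolateral and basolateral-to-apical. Compound concentrations were quantified by LC-MS/MS, and apparent permeability coefficients (Papp, cm/s) were calculated from them.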

[3] = biological target: Aurora kinase C (Homo sapiens) (UniProt Q9UQB9); assay: Inhibition of AURORA-C (unknown origin) at 1 uM by mobility shift microfluidics platform based assay relative to control
[4] = biological target: Calcium/calmodulin-dependent protein kinase type 1 (Homo sapiens) (UniProt Q14012); assay: Inhibition of CAMK1A (unknown origin) at 1 uM by mobility shift microfluidics platform based assay relative to control
[5] = biological target: Calcium/calmodulin-dependent protein kinase type 1D (Homo sapiens) (UniProt Q8IU85); assay: Inhibition of CAMK1D (unknown origin) at 1 uM by mobility shift microfluidics platform based assay relative to control
[6] = biological target: Calcium/calmodulin-dependent protein kinase type II subunit beta (Homo sapiens) (UniProt Q13554); assay: Inhibition of CAMK2B (unknown origin) at 1 uM by mobility shift microfluidics platform based assay relative to control
[7] = biological target: Cyclin-dependent kinase 1 (Homo sapiens) (UniProt P06493); assay: Inhibition of CDK1 (unknown origin) at 1 uM by mobility shift microfluidics platform based assay relative to control
Cyclin-dependent kinase 1 (Homo sapiens), sequence (P06493 whole entry, looked up): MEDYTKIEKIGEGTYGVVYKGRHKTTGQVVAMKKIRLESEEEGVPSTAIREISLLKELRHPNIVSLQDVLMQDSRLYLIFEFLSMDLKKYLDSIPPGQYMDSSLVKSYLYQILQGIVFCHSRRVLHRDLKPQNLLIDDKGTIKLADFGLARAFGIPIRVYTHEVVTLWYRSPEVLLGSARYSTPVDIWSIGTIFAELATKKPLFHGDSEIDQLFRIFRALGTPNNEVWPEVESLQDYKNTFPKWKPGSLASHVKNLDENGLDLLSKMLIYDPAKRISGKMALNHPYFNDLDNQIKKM

Homo sapiens = species: Homo sapiens; assay: Inhibition of CDK/cyclin D3 (unknown origin) at 1 uM by mobility shift microfluidics platform based assay relative to control
[8] = biological target: Serine/threonine-protein kinase Chk2 (Homo sapiens) (UniProt O96017); assay: Inhibition of CHEK2 (unknown origin) at 1 uM by mobility shift microfluidics platform based assay relative to control
[9] = biological target: Dual specificity protein kinase CLK3 (Homo sapiens) (UniProt P49761); assay: Inhibition of CLK3 (unknown origin) at 1 uM by mobility shift microfluidics platform based assay relative to control
[10] = biological target: Tyrosine-protein kinase CSK (Homo sapiens) (UniProt P41240); assay: Inhibition of CSK (unknown origin) at 1 uM by mobility shift microfluidics platform based assay relative to control
[11] = biological target: Dual specificity tyrosine-phosphorylation-regulated kinase 2 (Homo sapiens) (UniProt Q92630); assay: Inhibition of DYRK2 (unknown origin) at 1 uM by mobility shift microfluidics platform based assay relative to control
[12] = biological target: Ephrin type-B receptor 2 (Homo sapiens) (UniProt P29323); assay: Inhibition of EPH-B2 (unknown origin) at 1 uM by mobility shift microfluidics platform based assay relative to control
[13] = biological target: Ephrin type-B receptor 4 (Homo sapiens) (UniProt P54760); assay: Inhibition of EPH-B4 (unknown origin) at 1 uM by mobility shift microfluidics platform based assay relative to control
[14] = biological target: Fibroblast growth factor receptor 1 (Homo sapiens) (UniProt P11362); assay: Inhibition of FGFR1 (unknown origin) at 1 uM by mobility shift microfluidics platform based assay relative to control
[15] = biological target: Mitogen-activated protein kinase 8 (Homo sapiens) (UniProt P45983); assay: Inhibition of JNK1 (unknown origin) at 1 uM by mobility shift microfluidics platform based assay relative to control
[16] = biological target: Tyrosine-protein kinase Lck (Homo sapiens) (UniProt P06239); assay: Inhibition of LCK (unknown origin) at 1 uM by mobility shift microfluidics platform based assay relative to control
[17] = biological target: Dual specificity mitogen-activated protein kinase kinase 1 (Homo sapiens) (UniProt Q02750); assay: Inhibition of MEK1 (unknown origin) at 1 uM by mobility shift microfluidics platform based assay relative to control
[18] = biological target: Serine/threonine-protein kinase MRCK alpha (Homo sapiens) (UniProt Q5VT25); assay: Inhibition of MRCK-alpha (unknown origin) at 1 uM by mobility shift microfluidics platform based assay relative to control
Serine/threonine-protein kinase MRCK alpha (Homo sapiens), sequence (Q5VT25 whole entry): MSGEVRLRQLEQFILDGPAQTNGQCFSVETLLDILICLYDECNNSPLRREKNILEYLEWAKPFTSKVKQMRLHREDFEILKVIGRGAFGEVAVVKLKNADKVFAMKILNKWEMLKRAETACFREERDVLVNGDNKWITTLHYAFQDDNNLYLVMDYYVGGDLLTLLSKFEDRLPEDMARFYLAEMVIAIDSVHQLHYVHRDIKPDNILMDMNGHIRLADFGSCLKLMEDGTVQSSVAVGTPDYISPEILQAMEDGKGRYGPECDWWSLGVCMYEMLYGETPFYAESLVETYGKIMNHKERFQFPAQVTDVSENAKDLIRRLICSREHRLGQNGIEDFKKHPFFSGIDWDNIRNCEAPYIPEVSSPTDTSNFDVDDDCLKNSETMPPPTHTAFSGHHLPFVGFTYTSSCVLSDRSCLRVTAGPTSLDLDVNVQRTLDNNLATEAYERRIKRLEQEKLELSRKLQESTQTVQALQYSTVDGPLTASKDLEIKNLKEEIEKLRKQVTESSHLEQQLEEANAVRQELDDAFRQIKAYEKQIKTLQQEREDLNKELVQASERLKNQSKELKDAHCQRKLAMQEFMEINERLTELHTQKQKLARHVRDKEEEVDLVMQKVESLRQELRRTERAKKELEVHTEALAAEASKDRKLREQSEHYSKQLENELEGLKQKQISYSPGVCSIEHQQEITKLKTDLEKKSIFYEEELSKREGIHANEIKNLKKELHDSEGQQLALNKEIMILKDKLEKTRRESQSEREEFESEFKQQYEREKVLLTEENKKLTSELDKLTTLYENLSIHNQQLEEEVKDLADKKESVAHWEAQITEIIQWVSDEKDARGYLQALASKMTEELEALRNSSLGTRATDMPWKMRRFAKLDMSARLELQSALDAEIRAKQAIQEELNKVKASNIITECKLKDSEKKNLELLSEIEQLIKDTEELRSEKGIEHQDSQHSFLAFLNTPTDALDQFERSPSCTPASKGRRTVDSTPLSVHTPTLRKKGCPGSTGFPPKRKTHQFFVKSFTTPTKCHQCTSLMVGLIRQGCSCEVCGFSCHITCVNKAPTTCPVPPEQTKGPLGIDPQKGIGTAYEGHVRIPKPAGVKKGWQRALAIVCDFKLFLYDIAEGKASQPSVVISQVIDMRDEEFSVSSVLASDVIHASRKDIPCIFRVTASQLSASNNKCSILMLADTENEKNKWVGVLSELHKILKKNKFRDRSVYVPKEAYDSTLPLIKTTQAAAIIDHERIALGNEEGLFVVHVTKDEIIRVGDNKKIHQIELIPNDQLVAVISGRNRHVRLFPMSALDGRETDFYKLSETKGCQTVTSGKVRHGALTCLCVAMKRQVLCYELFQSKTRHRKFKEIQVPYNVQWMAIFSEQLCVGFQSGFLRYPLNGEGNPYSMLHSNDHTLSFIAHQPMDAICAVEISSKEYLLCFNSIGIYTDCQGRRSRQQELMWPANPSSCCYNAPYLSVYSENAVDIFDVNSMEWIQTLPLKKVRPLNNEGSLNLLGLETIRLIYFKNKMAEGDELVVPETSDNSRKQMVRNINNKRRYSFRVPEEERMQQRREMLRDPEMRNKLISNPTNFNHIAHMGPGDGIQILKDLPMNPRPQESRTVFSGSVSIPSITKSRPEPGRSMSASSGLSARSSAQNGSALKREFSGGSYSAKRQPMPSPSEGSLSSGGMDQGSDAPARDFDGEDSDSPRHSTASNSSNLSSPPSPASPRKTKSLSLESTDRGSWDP

[19] = biological target: Serine/threonine-protein kinase PAK 1 (Homo sapiens) (UniProt Q13153); assay: Inhibition of PAK1 (unknown origin) at 1 uM by mobility shift microfluidics platform based assay relative to control
[20] = biological target: Platelet-derived growth factor receptor beta (Homo sapiens) (UniProt P09619); assay: Inhibition of PDGFR-beta (unknown origin) at 1 uM by mobility shift microfluidics platform based assay relative to control
Platelet-derived growth factor receptor beta (Homo sapiens), sequence (P09619 whole entry): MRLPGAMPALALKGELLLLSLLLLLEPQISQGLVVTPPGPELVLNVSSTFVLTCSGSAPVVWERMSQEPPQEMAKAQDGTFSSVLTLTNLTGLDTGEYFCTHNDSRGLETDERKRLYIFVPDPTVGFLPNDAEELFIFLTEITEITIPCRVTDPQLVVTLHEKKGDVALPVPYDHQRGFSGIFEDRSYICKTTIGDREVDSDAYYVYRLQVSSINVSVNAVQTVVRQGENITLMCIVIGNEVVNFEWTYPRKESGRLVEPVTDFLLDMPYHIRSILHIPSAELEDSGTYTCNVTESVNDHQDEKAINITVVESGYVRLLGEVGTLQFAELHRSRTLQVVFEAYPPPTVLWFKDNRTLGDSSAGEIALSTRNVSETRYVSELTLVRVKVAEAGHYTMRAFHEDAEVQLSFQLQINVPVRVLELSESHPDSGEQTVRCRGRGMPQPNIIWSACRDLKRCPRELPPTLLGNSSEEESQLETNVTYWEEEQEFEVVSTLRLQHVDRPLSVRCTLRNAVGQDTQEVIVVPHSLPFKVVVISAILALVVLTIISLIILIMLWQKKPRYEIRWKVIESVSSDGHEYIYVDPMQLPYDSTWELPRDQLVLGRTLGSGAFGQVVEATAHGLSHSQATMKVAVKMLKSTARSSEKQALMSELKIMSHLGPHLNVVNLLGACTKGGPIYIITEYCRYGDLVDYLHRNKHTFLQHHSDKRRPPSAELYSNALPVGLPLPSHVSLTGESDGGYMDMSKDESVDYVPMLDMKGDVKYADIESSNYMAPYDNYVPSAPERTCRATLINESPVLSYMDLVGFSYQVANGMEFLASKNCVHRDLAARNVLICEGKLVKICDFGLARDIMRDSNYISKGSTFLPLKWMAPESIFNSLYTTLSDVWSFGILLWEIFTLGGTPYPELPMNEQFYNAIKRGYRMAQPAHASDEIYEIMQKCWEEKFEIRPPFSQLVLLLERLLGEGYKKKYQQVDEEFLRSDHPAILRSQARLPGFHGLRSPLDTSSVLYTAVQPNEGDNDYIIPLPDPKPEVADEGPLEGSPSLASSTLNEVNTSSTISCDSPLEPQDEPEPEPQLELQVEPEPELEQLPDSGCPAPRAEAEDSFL

[21] = biological target: 3-phosphoinositide-dependent protein kinase 1 (Homo sapiens) (UniProt O15530); assay: Inhibition of PDK1 (unknown origin) at 1 uM by mobility shift microfluidics platform based assay relative to control
[22] = biological target: Eukaryotic translation initiation factor 2-alpha kinase 3 (Homo sapiens) (UniProt Q9NZJ5); assay: Inhibition of PERK (unknown origin) at 1 uM by mobility shift microfluidics platform based assay relative to control
[23] = biological target: Phosphatidylinositol 4,5-bisphosphate 3-kinase catalytic subunit alpha isoform (Homo sapiens) (UniProt P42336); assay: Inhibition of PI3K-alpha (unknown origin) at 1 uM by mobility shift microfluidics platform based assay relative to control
Phosphatidylinositol 4,5-bisphosphate 3-kinase catalytic subunit alpha isoform (Homo sapiens), sequence (P42336 whole entry, canonical isoform): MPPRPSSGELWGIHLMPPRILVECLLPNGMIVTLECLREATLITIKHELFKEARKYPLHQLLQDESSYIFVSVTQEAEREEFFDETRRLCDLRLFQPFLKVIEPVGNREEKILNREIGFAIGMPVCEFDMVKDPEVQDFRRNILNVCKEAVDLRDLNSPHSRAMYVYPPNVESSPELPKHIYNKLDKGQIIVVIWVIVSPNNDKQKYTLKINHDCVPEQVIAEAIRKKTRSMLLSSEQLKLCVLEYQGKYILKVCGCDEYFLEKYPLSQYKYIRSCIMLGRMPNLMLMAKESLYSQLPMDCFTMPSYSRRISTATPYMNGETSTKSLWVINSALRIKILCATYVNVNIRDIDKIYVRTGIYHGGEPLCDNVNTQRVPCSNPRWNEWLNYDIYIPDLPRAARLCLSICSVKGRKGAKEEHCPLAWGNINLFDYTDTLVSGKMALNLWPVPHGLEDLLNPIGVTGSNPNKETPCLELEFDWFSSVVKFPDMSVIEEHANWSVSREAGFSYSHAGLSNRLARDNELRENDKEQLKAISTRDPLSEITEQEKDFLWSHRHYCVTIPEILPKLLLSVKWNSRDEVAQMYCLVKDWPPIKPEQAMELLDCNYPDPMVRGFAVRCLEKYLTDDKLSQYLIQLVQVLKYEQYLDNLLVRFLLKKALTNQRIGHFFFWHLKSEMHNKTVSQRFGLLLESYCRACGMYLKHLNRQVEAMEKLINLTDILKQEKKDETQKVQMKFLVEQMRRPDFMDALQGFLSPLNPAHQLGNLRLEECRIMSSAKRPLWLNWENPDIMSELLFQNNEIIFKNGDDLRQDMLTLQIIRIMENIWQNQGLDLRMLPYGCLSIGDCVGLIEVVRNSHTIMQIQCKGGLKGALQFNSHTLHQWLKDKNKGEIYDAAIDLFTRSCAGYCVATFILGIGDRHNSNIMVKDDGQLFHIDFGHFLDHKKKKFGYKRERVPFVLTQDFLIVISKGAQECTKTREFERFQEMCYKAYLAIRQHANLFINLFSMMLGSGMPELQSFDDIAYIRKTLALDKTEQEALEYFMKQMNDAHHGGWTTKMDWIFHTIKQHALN

[24] = biological target: Serine/threonine-protein kinase PLK1 (Homo sapiens) (UniProt P53350); assay: Inhibition of PLK1 (unknown origin) at 1 uM by mobility shift microfluidics platform based assay relative to control
[25] = biological target: Protein-tyrosine kinase 2-beta (Homo sapiens) (UniProt Q14289); assay: Inhibition of PYK2 (unknown origin) at 1 uM by mobility shift microfluidics platform based assay relative to control
[26] = biological target: Receptor-interacting serine/threonine-protein kinase 2 (Homo sapiens) (UniProt O43353); assay: Inhibition of RIPK2 (unknown origin) at 1 uM by mobility shift microfluidics platform based assay relative to control
[27] = biological target: Serine/threonine-protein kinase Sgk2 (Homo sapiens) (UniProt Q9HBY8); assay: Inhibition of SGK2 (unknown origin) at 1 uM by mobility shift microfluidics platform based assay relative to control
[28] = biological target: SRSF protein kinase 2 (Homo sapiens) (UniProt P78362); assay: Inhibition of SRPK2 (unknown origin) at 1 uM by mobility shift microfluidics platform based assay relative to control
[29] = biological target: Tyrosine-protein kinase Tec (Homo sapiens) (UniProt P42680); assay: Inhibition of TEC (unknown origin) at 1 uM by mobility shift microfluidics platform based assay relative to control
[30] = biological target: Angiopoietin-1 receptor (Homo sapiens) (UniProt Q02763); assay: Inhibition of TIE2 (unknown origin) at 1 uM by mobility shift microfluidics platform based assay relative to control
[31] = biological target: BDNF/NT-3 growth factors receptor (Homo sapiens) (UniProt Q16620); assay: Inhibition of TRKB (unknown origin) at 1 uM by mobility shift microfluidics platform based assay relative to control
[32] = biological target: Dual specificity protein kinase TTK (Homo sapiens) (UniProt P33981); assay: Inhibition of TTK (unknown origin) at 1 uM by mobility shift microfluidics platform based assay relative to control
Dual specificity protein kinase TTK (Homo sapiens), sequence (P33981 whole entry): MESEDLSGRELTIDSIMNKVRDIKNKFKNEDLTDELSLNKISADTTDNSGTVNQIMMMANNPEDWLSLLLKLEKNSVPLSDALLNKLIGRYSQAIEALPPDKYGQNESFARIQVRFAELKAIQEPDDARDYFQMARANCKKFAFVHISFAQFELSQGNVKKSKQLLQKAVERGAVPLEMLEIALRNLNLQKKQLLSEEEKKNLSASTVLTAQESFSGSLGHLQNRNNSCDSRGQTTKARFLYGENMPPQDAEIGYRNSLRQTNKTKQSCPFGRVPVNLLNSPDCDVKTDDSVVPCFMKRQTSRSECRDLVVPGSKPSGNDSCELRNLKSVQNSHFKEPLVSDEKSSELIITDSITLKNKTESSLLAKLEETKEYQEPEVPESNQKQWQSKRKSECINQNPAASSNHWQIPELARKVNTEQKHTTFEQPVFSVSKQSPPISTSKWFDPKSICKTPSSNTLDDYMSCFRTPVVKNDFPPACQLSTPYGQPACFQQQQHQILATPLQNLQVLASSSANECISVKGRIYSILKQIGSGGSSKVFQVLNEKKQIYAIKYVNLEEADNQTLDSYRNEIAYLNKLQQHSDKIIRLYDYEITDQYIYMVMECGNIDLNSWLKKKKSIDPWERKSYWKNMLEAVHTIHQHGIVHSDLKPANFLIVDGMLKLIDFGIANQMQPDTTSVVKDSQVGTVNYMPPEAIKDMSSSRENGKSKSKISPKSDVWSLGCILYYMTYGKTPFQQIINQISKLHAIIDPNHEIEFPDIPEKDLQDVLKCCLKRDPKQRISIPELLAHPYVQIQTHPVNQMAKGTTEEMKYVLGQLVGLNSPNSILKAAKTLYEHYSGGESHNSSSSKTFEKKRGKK

Row | Compound | IC50 [1] [nM] | Papp A→B [2] [×10⁻⁶ cm/s] | inhibition [3] [%] | inhibition [4] [%] | inhibition [5] [%] | inhibition [6] [%] | inhibition [7] [%] | inhibition (Homo sapiens) [%] | inhibition [8] [%] | inhibition [9] [%] | inhibition [10] [%] | inhibition [11] [%] | inhibition [12] [%] | inhibition [13] [%] | inhibition [14] [%] | inhibition [15] [%] | inhibition [16] [%] | inhibition [17] [%] | inhibition [18] [%] | inhibition [19] [%] | also measured
1 | CC(C)n1nc(C#Cc2cccc3cc(-c4cccc(C(F)(F)F)c4)ncc23)c2c(N)ncnc21 | 14 | 0.8 | -2 | 1 | 10 | 5 | 0 | 1 | -4 | 6 | 31 | -3 | 97 | 80 | 91 | 2 | 85 | -8 | 2 | -1 | inhibition [20]: 71%; inhibition [21]: 5%; inhibition [22]: 0%; inhibition [23]: -8%; inhibition [24]: 1%; inhibition [25]: 1%; inhibition [26]: 82%; inhibition [27]: -2%; inhibition [28]: -1%; inhibition [29]: 2%; inhibition [30]: 61%; inhibition [31]: 13%; inhibition [32]: -3%
2 | CC(C)n1nc(C#Cc2cccc(NC(=O)c3cccc(C(F)(F)F)c3)c2)c2c(N)ncnc21 | 2 | 0.5 | 33 | 2 | 7 | 1 | 6 | 8 | 3 | -1 | 93 | 11 | 99 | 97 | 98 | -9 | 100 | 13 | 0 | 0 | inhibition [20]: 100%; inhibition [21]: 4%; inhibition [22]: 29%; inhibition [23]: 36%; inhibition [24]: 1%; inhibition [25]: 74%; inhibition [26]: 98%; inhibition [27]: 0%; inhibition [28]: -1%; inhibition [29]: 40%; inhibition [30]: 96%; inhibition [31]: 43%; inhibition [32]: 33%
